Measured values taken from ChEMBL document CHEMBL3351244, “Structure based design of novel 6,5 heterobicyclic mitogen-activated protein kinase kinase (MEK) inhibitors leading to the discovery of imidazo[1,5-a] pyrazine G-479” (Bioorg Med Chem Lett, 2014).
≈ marks a conversion by molar mass, not a printed value.

Assays:
Cytochrome P450 2C9 = Cytochrome P450 2C9 (Homo sapiens, UniProt P11712); assay: Inhibition of CYP2C9 (unknown origin); format: ADME
[1] = Antiproliferative activity against human HCT116 cells assessed as inhibition of cell proliferation after 72 hrs; format: functional, cell-based; details: HCT-116, 72 h
In short: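 Cell proliferation measured after 72 h exposure in HCT116 and A375 cells; IC₅₀ reported.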

Cytochrome P450 3A4 [2] = biological target: T1, Cytochrome P450 3A4 (Homo sapiens, UniProt P08684); assay: Inhibition of CYP3A4 (unknown origin) using testosterone substrate; format: ADME
T1 sequence (P08684 whole entry): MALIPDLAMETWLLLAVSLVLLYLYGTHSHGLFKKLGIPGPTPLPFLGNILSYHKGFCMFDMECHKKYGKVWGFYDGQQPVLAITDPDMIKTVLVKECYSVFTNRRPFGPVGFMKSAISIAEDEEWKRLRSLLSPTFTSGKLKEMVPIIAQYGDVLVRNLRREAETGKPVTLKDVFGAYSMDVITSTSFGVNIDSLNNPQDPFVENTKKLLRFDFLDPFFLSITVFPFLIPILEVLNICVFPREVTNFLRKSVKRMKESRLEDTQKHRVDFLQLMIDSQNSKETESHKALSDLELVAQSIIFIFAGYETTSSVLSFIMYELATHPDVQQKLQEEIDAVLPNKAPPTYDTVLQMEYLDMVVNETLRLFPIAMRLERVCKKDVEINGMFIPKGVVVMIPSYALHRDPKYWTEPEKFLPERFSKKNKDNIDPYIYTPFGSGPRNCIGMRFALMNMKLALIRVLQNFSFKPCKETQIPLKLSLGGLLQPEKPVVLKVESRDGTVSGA

Cytochrome P450 1A2 = biological target: T2, Cytochrome P450 1A2 (Homo sapiens, UniProt P05177); assay: Inhibition of CYP1A2 (unknown origin); format: ADME
T2 sequence (P05177 whole entry): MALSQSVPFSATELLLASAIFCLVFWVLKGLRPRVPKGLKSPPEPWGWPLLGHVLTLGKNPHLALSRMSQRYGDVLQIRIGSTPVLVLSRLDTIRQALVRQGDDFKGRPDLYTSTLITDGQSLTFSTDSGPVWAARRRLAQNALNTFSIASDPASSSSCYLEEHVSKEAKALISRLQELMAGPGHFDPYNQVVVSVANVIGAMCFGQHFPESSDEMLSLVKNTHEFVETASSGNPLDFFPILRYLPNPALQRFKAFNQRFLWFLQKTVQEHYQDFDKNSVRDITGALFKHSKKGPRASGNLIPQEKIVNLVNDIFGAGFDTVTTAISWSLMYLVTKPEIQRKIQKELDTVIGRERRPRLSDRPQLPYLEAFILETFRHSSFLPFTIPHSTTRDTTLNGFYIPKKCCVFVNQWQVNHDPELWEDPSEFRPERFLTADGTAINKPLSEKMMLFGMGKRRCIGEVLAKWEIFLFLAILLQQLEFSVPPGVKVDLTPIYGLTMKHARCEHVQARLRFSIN

Cytochrome P450 2D6 = Cytochrome P450 2D6 (Homo sapiens, UniProt P10635); assay: Inhibition of CYP2D6 (unknown origin); format: ADME
Sequence of Cytochrome P450 2D6 (P10635 whole entry): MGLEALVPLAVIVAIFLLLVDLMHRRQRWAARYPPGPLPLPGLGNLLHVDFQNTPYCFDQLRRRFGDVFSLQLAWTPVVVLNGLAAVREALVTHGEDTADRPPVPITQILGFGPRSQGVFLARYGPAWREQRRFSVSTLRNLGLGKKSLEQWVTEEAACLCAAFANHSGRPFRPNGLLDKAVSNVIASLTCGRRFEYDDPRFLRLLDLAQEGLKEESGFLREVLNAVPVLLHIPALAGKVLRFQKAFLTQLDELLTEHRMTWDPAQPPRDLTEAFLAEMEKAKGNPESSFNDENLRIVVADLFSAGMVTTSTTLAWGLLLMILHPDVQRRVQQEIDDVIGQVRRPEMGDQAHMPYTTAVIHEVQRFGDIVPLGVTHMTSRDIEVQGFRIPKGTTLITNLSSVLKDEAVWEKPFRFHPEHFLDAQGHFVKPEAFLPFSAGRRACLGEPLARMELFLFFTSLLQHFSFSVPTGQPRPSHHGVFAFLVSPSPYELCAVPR

[3] = Lipophilicity, logD of the compound at pH 7.4; format: physicochemical; details: buffer
Cytochrome P450 3A4 [4] = biological target: T1, Cytochrome P450 3A4; assay: Inhibition of CYP3A4 (unknown origin) using midazolam substrate; format: ADME
Cytochrome P450 2C19 = Cytochrome P450 2C19 (Homo sapiens, UniProt P33261); assay: Inhibition of CYP2C19 (unknown origin); format: ADME
Sequence of Cytochrome P450 2C19 (P33261 whole entry): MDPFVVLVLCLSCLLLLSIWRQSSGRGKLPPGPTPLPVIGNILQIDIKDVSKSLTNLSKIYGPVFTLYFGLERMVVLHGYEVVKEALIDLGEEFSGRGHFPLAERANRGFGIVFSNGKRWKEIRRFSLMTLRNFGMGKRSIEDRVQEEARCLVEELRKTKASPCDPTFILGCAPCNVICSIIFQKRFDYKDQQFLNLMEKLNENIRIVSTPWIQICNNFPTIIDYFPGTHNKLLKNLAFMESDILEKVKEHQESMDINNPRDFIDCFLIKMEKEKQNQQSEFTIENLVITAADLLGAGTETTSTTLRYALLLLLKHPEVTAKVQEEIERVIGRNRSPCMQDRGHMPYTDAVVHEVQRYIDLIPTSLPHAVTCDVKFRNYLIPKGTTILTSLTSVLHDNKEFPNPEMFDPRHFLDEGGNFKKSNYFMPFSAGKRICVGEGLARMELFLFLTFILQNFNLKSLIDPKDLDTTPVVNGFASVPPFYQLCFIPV

[5] = biological target: Dual specificity mitogen-activated protein kinase kinase 1 (Homo sapiens, UniProt Q02750); assay: Inhibition of MEK1 (unknown origin) by HTRF assay
Sequence of Dual specificity mitogen-activated protein kinase kinase 1 (Q02750 whole entry): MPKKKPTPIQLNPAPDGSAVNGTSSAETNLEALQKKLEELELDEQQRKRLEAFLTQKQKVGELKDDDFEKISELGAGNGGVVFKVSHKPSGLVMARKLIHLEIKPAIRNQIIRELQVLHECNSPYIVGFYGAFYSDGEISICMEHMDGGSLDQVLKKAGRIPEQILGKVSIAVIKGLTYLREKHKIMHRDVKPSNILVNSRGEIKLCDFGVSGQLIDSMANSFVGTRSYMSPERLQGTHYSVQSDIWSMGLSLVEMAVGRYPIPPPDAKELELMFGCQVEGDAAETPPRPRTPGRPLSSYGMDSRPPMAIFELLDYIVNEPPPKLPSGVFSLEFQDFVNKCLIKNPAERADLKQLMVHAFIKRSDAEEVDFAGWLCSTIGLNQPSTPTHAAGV

A-375 = assay: cells; details: Homo sapiens, A-375, 72 h
[6] = Half life in rat at 1 mg/kg, iv or 5 mg/kg, po; format: ADME, organism-based; details: in vivo
[7] = Protein binding in rat plasma; format: ADME, cell-free; details: read-out: PPB (converted)
Rattus norvegicus [8] = assay: Dose normalized AUC in rat at 5 mg/kg, po; format: ADME, organism-based; parameters: dose 5 mg/kg, route oral; details: in vivo
Rattus norvegicus [9] = assay: Free clearance in rat at 1 mg/kg, iv or 5 mg/kg, po; format: ADME, organism-based; details: in vivo
[10] = Total clearance in rat at 1 mg/kg, iv or 5 mg/kg, po; format: ADME, organism-based; details: in vivo
[11] = Hepatic clearance in human liver microsomes; format: ADME
In short: (§1)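 Compounds incubated with liver microsomes from human, rat, mouse, dog and cynomolgus monkey to assess comparative metabolic stability; clearance expressed in mL/min/kg, with stable/moderate/labile designations assigned by set ranges.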

[12] = AUC in rat at 1 mg/kg, iv or 5 mg/kg, po; format: ADME, organism-based; details: plasma
[13] = biological target: Voltage-gated inwardly rectifying potassium channel KCNH2 (Homo sapiens, UniProt Q12809); assay: Inhibition of human ERG by patch clamp assay
Sequence of Voltage-gated inwardly rectifying potassium channel KCNH2 (Q12809 whole entry): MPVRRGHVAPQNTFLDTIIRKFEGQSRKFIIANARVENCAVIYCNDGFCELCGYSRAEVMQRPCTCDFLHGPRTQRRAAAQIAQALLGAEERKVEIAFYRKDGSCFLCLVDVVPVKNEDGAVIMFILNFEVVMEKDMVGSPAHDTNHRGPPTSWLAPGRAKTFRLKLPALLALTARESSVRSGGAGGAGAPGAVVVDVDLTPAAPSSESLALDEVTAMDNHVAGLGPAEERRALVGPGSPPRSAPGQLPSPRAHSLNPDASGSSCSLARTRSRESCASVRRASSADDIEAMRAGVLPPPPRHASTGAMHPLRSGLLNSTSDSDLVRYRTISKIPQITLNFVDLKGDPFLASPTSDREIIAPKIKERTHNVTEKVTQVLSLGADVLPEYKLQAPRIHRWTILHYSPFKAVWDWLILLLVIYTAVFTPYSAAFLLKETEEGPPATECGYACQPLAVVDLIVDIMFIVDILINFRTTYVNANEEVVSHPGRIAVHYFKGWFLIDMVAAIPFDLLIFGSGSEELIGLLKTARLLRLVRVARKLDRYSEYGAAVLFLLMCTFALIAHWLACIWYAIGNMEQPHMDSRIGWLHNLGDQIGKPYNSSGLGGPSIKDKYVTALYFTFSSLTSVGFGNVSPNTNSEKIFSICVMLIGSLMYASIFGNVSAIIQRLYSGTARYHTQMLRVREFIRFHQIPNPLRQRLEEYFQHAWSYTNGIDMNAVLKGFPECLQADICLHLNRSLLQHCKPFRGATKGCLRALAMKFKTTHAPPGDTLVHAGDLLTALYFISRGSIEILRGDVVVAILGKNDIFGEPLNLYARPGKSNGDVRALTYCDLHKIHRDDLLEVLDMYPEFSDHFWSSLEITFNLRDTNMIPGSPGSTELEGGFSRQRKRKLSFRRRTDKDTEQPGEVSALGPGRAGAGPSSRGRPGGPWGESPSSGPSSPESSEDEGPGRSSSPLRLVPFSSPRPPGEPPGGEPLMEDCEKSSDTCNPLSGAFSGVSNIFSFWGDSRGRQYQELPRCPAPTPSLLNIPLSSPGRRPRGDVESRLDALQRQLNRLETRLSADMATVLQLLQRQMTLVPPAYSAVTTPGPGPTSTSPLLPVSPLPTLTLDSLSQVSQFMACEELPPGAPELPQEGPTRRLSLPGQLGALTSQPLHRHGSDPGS

[14] = (§2) Permeability from basolateral to apical side in MDCK cells; format: ADME, cell-based, Canis lupus familiaris; details: dog, read-out: permeability
[15] = (§3) Permeability from apical to basolateral side in MDCK cells; format: ADME, cell-based, Canis lupus familiaris; details: dog, read-out: permeability
[16] = (§4) Efflux ratio in MDCK cells; format: ADME, cell-based, Canis lupus familiaris; details: dog
In short: (§5)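 Efflux ratio derived as B–A permeability divided by A–B permeability across MDCK cell monolayers. Apparent permeabilities were measured in both directions and expressed in 10^-6 cm/s.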

[17] = Thermodynamic solubility of the compound at pH 6.5; format: physicochemical; details: buffer, read-out: Therm_solubility
[18] = Hepatic clearance in cynomolgus monkey liver microsomes; format: ADME, Macaca fascicularis; in short: as §1
[19] = Hepatic clearance in dog liver microsomes; format: ADME, Canis lupus familiaris; in short: as §1
[20] = Hepatic clearance in rat liver microsomes; format: ADME; in short: as §1
[21] = Oral bioavailability in rat at 5 mg/kg; format: ADME, organism-based; details: in vivo
[22] = Protein binding in human plasma; format: ADME, cell-free; details: read-out: PPB (converted)
[23] = Protein binding in mouse plasma; format: ADME, cell-free; details: read-out: PPB (converted)
[24] = Volume of distribution at steady state in rat at 1 mg/kg, iv or 5 mg/kg, po; format: ADME, organism-based; details: in vivo, read-out: Vdss
[25] = Hepatic clearance in mouse liver microsomes; format: ADME; in short: as §1
[26] = Dissociation constant, pKa of the compound by Sirius based assay; format: physicochemical
MDCK [27] = assay: as §2; format: ADME, cell-based, Canis lupus familiaris; details: dog
MDCK [28] = assay: as §3; format: ADME, cell-based, Canis lupus familiaris; details: dog
MDCK [29] = assay: as §4; format: ADME, cell-based, Canis lupus familiaris; details: dog; in short: as §5
Plasma [30] = assay: Stability in rat plasma at 5 mg/kg, po; format: ADME, organism-based; parameters: dose 5 mg/kg, route oral; details: in vivo
Plasma [31] = assay: Drug metabolism rat plasma assessed as metabolite formation at 5 mg/kg, po; format: ADME, organism-based; parameters: dose 5 mg/kg, route oral; details: in vivo

Sequence of Cytochrome P450 2C9 (P11712 whole entry): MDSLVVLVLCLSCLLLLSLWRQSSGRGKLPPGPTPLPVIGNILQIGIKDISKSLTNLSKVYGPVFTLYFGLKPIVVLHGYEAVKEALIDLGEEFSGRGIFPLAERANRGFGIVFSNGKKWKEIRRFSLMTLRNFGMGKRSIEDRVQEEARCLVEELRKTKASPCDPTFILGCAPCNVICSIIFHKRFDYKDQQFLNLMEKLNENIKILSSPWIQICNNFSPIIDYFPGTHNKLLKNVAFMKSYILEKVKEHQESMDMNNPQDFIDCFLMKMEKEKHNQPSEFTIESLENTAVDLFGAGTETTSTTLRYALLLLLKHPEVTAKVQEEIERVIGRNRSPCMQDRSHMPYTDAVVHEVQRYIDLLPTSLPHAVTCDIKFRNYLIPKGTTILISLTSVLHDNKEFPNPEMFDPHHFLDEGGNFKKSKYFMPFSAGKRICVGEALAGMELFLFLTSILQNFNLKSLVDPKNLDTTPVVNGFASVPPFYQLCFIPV

SMILES | IC50 (Cytochrome P450 2C9) | EC50 [1] | IC50 (Cytochrome P450 3A4 [2]) | IC50 (Cytochrome P450 1A2) | IC50 (Cytochrome P450 2D6) | logD [3] | IC50 (Cytochrome P450 3A4 [4]) | IC50 (Cytochrome P450 2C19) | EC50 (A-375) | fraction unbound [7] | AUC/dose (Rattus norvegicus [8]) | CL free (Rattus norvegicus [9]) | clearance [10] | CLhep predicted [11] | solubility thermodynamic [17] | CLhep predicted [20] | bioavailability [21] | fraction unbound [22] | fraction unbound [23] | CLhep predicted [25] | other results
O=C(NOCCO)c1ccc2cnsc2c1Nc1ccc(I)cc1F | 1.3 µM | 0.044 µM | 9 µM | > 10 µM | > 10 µM | 3.1 | 9 µM | 1.8 µM | – | – | – | – | – | – | – | – | – | – | – | – | –
O=C(NOCCO)c1oc2ccncc2c1Nc1ccc(I)cc1F | > 10 µM | 0.12 µM | > 10 µM | > 10 µM | > 10 µM | 3.1 | > 10 µM | > 10 µM | 0.025 µM | – | – | – | – | – | – | – | – | – | – | – | IC50 [5]: 0.012 µM
O=C(NOCCO)c1cc(F)c2cncn2c1Nc1ccc(I)cc1F | 1.2 µM | 0.14 µM | – | – | – | – | – | – | – | 0.03 | 41 µM·h | 55 mL/min/kg | 3.3 mL/min/kg | – | – | – | – | – | – | – | half-life [6]: 3.6 h
O=C(NOCCO)c1ccn2cncc2c1Nc1ccc(I)cc1F | 7.3 µM | 0.035 µM | > 10 µM | > 10 µM | > 10 µM | 2.1 | > 10 µM | 16 µM | 0.002 µM | 0.022 | 37 µM·h | 636 mL/min/kg | 14 mL/min/kg | 15 mL/min/kg | 110 µg/mL (≈ 241 µM) | 40 mL/min/kg | 37% | 0.015 | 0.049 | 75 mL/min/kg | half-life [6]: 0.9 h; AUC [12]: 6 µM·h; IC50 [13]: 2.1 µM; Papp B→A [14]: 14 ×10⁻⁶ cm/s; Papp A→B [15]: 20.4 ×10⁻⁶ cm/s; efflux ratio [16]: 0.7; CLhep predicted [18]: 38 mL/min/kg; CLhep predicted [19]: 23 mL/min/kg; Vd [24]: 0.46 L/kg
O=C(NOCCO)c1ncc2cncn2c1Nc1ccc(I)cc1F | – | 0.12 µM | – | – | – | 2.1 | – | – | 0.008 µM | 0.08 | 1.48 µM·h | 600 mL/min/kg | 48 mL/min/kg | 11 mL/min/kg | 150 µg/mL (≈ 328 µM) | 41 mL/min/kg | 38% | 0.09 | 0.11 | 54 mL/min/kg | IC50 [13]: 3.3 µM; Papp B→A [14]: 14 ×10⁻⁶ cm/s; pKa [26]: 2.03; Papp A→B [15]: 19.7 ×10⁻⁶ cm/s; efflux ratio [16]: 0.7
C[C@H](O)CONC(=O)c1ncc2cncn2c1Nc1ccc(I)cc1F | – | 0.052 µM | – | – | – | – | – | – | 0.005 µM | 0.055 | 0.61 µM·h | 800 mL/min/kg | 44 mL/min/kg | 10 mL/min/kg | 48 µg/mL (≈ 102 µM) | 44 mL/min/kg | 15% | 0.1 | 0.09 | 56 mL/min/kg | –
C[C@H](CO)CONC(=O)c1ncc2cncn2c1Nc1ccc(I)cc1F | – | 0.107 µM | – | – | – | – | – | – | 0.007 µM | 0.13 | 9.2 µM·h | 92 mL/min/kg | 12 mL/min/kg | 8 mL/min/kg | 12 µg/mL (≈ 24.7 µM) | 19 mL/min/kg | 65% | 0.14 | 0.13 | 29 mL/min/kg | IC50 [13]: 14 µM; permeability (MDCK [27]): 8.7 ×10⁻⁶ cm/s; permeability (MDCK [28]): 7.9 ×10⁻⁶ cm/s; Ratio (MDCK [29]): 1.3
O=C(NOCCO)c1ccc2cncn2c1Nc1ccc(I)cc1F [GDC-0623] | > 10 µM | 0.051 µM | > 10 µM | > 10 µM | > 10 µM | 2.1 | > 10 µM | > 10 µM | 0.004 µM | 0.01 | 20 µM·h | 1320 mL/min/kg | 13.2 mL/min/kg | 14 mL/min/kg | 41 µg/mL (≈ 89.9 µM) | 38 mL/min/kg | 100% | 0.005 | 0.06 | 64 mL/min/kg | half-life [6]: 1.7 h; Stability (Plasma [30]): 82%; IC50 [13]: 4.4 µM; Papp B→A [14]: 16.5 ×10⁻⁶ cm/s; Drug metabolism (Plasma [31]): metabolite_detected; pKa [26]: 4.3; Papp A→B [15]: 6.2 ×10⁻⁶ cm/s; efflux ratio [16]: 2.6; CLhep predicted [18]: 30 mL/min/kg; CLhep predicted [19]: 12 mL/min/kg; Vd [24]: 0.5 L/kg
